From PubChem
UBC13 polyUb: UBC13 polyubiquitin chain formation inhibitors, primary screen, biochemical, TR-FRET, uHTS; Ubiquitin-conjugating enzyme E2 N (Homo sapiens), P61088; inhibition, % at 20 µM; 0.47% of 330,000 active; in the data active = inhibition above about 45%, passing the limit was not always enough
T cruzi inh: inhibitors of intracellular T. cruzi growth, primary screen, luminescence, NIH3T3 host cells | T. cruzi beta-gal in NIH3T3, 90 h | inhibition, % (no concentration beside the values) | 1.4% of 300,000 active | AID 1885, 2009;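 active = mean inhibition across valid replicates above about 55%, limit read from the data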;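 also: signal also drops with host cell toxicity which is not excluded here; 0% = plate median of DMSO wells and 100% = zero luminescence signal; higher percent means less beta-gal luminescence so fewer parasites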
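assay system = mouse NIH/3T3 fibroblasts infected with β-gal-expressing T. cruzi Tulahuen C4 | input = 5,000 NIH/3T3 host cells per well | buffer or medium = DMEM plus 2% FBS | timing = 3 h host attachment, then at least 90 h co-culture | measured by = GalScreen luminescence, 60 min | evaluation = luminescence reflecting intracellular parasite burden, expressed as percent inhibition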
AI-2 QS modul: Vibrio harveyi AI-2 quorum sensing modulators, primary screen, JMH597 strain, luminescence/OD600 ratio. Vibrio harveyi JMH597 AI-2 luminescence/OD600 ratio, 9 h; hits give low values; strain lacks LuxN and CqsS sensors; 0 = neutral-control median. activity change, % at 7.5 µM. 0.4% of 300,000 active; in the data active = activity change below about -75%, passing the limit was not always enough;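 also: luminescence divided by OD600 gain over 9 h not by final OD600 alone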
p-CIP stab down: p/CIP-EGFP fusion destabilizers, primary screen, fluorescence, F442A cells; decrease of EGFP signal, % at 10 µM; 16 h; 0.01% of 290,000 active; Q05BA5;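 active = EGFP signal decrease of at least 30% at 10 µM or well 3 SD below plate mean, unless failing retest; inactive = the rest, including hits failing retest or dose response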
PP1 counter: PP1-alpha phosphatase inhibitors, primary screen, counter-screen for PP5 inhibitor project, biochemical, fluorescence, OMFP substrate, single point; 0.9% of 320,000 active; inhibition, % at 6.7 µM; AID 2235, 2010; purified PP1alpha;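 active = inhibition above the mean inhibition of all tested compounds plus 3 SD, computed separately for each screening campaign, cut at about 15% in these data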
Target sequence (P62136 whole entry, looked up): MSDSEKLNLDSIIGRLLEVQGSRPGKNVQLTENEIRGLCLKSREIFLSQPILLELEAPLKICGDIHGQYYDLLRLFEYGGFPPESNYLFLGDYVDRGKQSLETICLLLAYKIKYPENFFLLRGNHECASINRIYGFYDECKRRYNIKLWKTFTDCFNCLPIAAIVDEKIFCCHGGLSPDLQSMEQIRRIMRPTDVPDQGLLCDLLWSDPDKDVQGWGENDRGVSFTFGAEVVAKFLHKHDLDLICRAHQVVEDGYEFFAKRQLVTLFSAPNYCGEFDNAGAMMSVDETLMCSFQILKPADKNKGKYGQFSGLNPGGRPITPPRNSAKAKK
* = called active by the depositor. Hits are enriched below; roughly 2.8% of the tested compounds scored in any of these assays.

How did O=C1CN(C(=O)COC(=O)[C@@H]2CCCN2S(=O)(=O)c2ccc(Cl)cc2)c2ccccc2N1 do in these assays?
UBC13 polyUb: 21.4

What do the screens show for `Nc1c(C(=O)Nc2ccc(Br)cc2)sc2nc(-c3ccco3)ccc12`?
UBC13 polyUb: 28.1; T cruzi inh: -32.4; AI-2 QS modul: 9.6; p-CIP stab down: -8.3; PP1 counter: 16.0*

How did Cc1cc(N/N=C/c2cccc([N+](=O)[O-])c2)nc(-n2nc(C)cc2C)n1 do in these assays?
UBC13 polyUb: 0.2; T cruzi inh: -55.2; AI-2 QS modul: 30.6; p-CIP stab down: -5.3; PP1 counter: 3.5

What do the screens show for `O=[N+]([O-])c1ccc(N2N=C(c3ccccc3)CC2c2ccccc2O)cc1` (stereo unspecified)?
UBC13 polyUb: -81.2; T cruzi inh: 62.8*; AI-2 QS modul: 69.8; p-CIP stab down: -55.5

Results for S=c1[nH]c2ccc3ccccc3c2[nH]1 ?
UBC13 polyUb: -7.7; T cruzi inh: -22.4; AI-2 QS modul: 3.7; p-CIP stab down: -0.1; PP1 counter: -4.8

Results for Cc1ccccc1CN1CCN(Cc2cc3ccccc3o2)CC1CCO (stereo unspecified) ?
UBC13 polyUb: 0.1; T cruzi inh: -0.4; AI-2 QS modul: 21.9; p-CIP stab down: -9.7; PP1 counter: -2.8

Results for CN(C)c1cccc(NC(=O)c2ccco2)c1 ?
UBC13 polyUb: -3.4; T cruzi inh: -6.4; AI-2 QS modul: 15.7; p-CIP stab down: 6.6; PP1 counter: 4.3

How did Cc1[nH]n(C(C)(C)C)c(=O)c1Sc1ccc(Cl)cc1 do in these assays?
UBC13 polyUb: -1.2; T cruzi inh: 61.0*; AI-2 QS modul: 22.6; p-CIP stab down: -3.5; PP1 counter: 0.3

How did CCOC(=O)N1CCC(NC(=O)c2cnc3n(c2=O)CCS3)CC1 do in these assays?
UBC13 polyUb: -0.7; T cruzi inh: 2.0; AI-2 QS modul: -4.1; p-CIP stab down: -1.2; PP1 counter: -2.2

Results for Nc1ccc(S(=O)(=O)NNC(=O)C(=O)NNc2ccccc2)cc1 ?
UBC13 polyUb: 12.1; T cruzi inh: 67.2*; AI-2 QS modul: 9.5; p-CIP stab down: 15.3; PP1 counter: -1.7

What do the screens show for `CCc1ccc(NC(=O)NNC(=O)c2cc3ccccc3cc2O)cc1`?
UBC13 polyUb: 8.6; T cruzi inh: -11.6; AI-2 QS modul: 14.3; p-CIP stab down: 10.1; PP1 counter: 15.2*

Results for COc1cc(/C=N/NC(=O)c2ccc(Cn3cc([N+](=O)[O-])cn3)o2)cc(Br)c1O ?
UBC13 polyUb: -0.9; T cruzi inh: 1.5; AI-2 QS modul: 10.2; p-CIP stab down: 0.6; PP1 counter: -6.0

How did CCOC(=O)C1=C(CC)Nc2ccccc2N=C1NC(=O)Nc1ccc(Cl)c(Cl)c1 do in these assays?
UBC13 polyUb: -6.2; T cruzi inh: 60.9*; AI-2 QS modul: -32.0; p-CIP stab down: -9.4; PP1 counter: 9.5

What do the screens show for `N#Cc1nc(-c2ccccc2F)oc1NCc1cccc2c1OCO2`?
UBC13 polyUb: 4.8; T cruzi inh: 13.4; AI-2 QS modul: -87.0*; p-CIP stab down: -1.5; PP1 counter: 2.1

Results for COc1ccc(NC(=O)CN2CCCC2c2cccs2)cc1S(=O)(=O)N1CCCCC1 (stereo unspecified) ?
UBC13 polyUb: 8.4; PP1 counter: -2.8

Results for OC(COc1ccc2cc(Br)ccc2c1)CN1CCCC1 (stereo unspecified) ?
UBC13 polyUb: 11.0; T cruzi inh: 70.5*; AI-2 QS modul: 12.0; p-CIP stab down: 7.1; PP1 counter: -3.2

Results for CCc1ccc(CNC(=O)C2CCN(S(=O)(=O)N3CC(C)CC(C)C3)CC2)cc1 (stereo unspecified) ?
UBC13 polyUb: -7.2; T cruzi inh: 7.3; AI-2 QS modul: 8.2; p-CIP stab down: -10.0; PP1 counter: 0.2

What do the screens show for `Cc1noc(C)c1NC(=O)N(C)C[C@H]1Oc2c(NS(=O)(=O)c3cn(C)cn3)cccc2C(=O)N([C@H](C)CO)C[C@@H]1C`?
UBC13 polyUb: -15.8

How did C/C(=N\NC(=S)NC(C)C)c1ccccc1 do in these assays?
UBC13 polyUb: 10.9; T cruzi inh: -2.4; AI-2 QS modul: -0.5; p-CIP stab down: -3.3; PP1 counter: -2.9

How did Cc1ccc(CC(=O)Nc2ncc([N+](=O)[O-])s2)cc1 do in these assays?
UBC13 polyUb: 4.3; T cruzi inh: 69.3*; AI-2 QS modul: 6.3; p-CIP stab down: -12.5; PP1 counter: -1.1
